Results reported in PMC5521815 (ACS chemical biology, 2016).
Entries after “also recorded” stand apart in the source; their conditions may differ.

Columns and labels:
[1] = system: E. coli; experiment: Radial diffusion assay in the presence of RBCs and/or serum; type: cell-based, Escherichia coli; conditions: RBCs up to 1x10^9 cells/ml, 30 min 37°C; result in words
Method in brief: (§1)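 Log-phase (TSB) E. coli ATCC 25922 or S. aureus ATCC 25923, 8 × 10^6 CFU in 20 mL underlay agarose with 3 mm wells. Test peptide at 20 μM was preincubated 30 min at 37 °C with washed human O+ RBCs and/or filtered serum at 2–20% of whole blood (1 × 10^8–1 × 10^9 cells/mL). 10 μL per well, 3 h at 37 °C, overlay, overnight; inhibition zones imaged.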

[2] = system: S. aureus; experiment: Radial diffusion assay in the presence of RBCs; type: cell-based, Staphylococcus aureus; conditions: RBCs up to 1x10^9 cells/ml, 30 min 37°C; result in words
Method in brief: as §1

[3] = system: Escherichia coli strain ATCC 25922; experiment: Broth dilution MIC; type: cell-based; conditions: result in words; for Activity (MIC) in broth dilution against E. coli: absence of RBCs, 5x10^5 CFU/ml, overnight 37°C
[4] = system: Staphylococcus aureus strain ATCC 25923; experiment: Broth dilution MIC; type: cell-based; conditions: absence of RBCs; 5x10^5 CFU/ml, overnight 37°C; result in words
[5] = system: human RBC; experiment: Hemolysis of human RBCs; type: cell-based; conditions: result in words; for Hemolysis, propensity to lyse human RBCs: 1x10^8 human RBC/ml, 100 μM peptide, 37° C, 1 hour; for Selectivity (antimicrobial activity relative to host cell toxicity): represented by hemolysis at 100 μM peptide
[6] = system: Escherichia coli strain ATCC 25922; conditions: result in words; cited from earlier work
[7] = system: Staphylococcus aureus strain ATCC 25923; conditions: result in words; cited from earlier work
[8] = system: E. coli; experiment: Number of bound peptides required to kill E. coli; type: cell-based, Escherichia coli; conditions: calculated from sterilization limit and binding curve
[9] = system: Pseudomonas aeruginosa; conditions: result in words; cited from earlier work

Molecule: [H]/N=C(/N)N[C@H]1[C@H](O)[C@@H](O)[C@H](O[C@@H]2O[C@@H](C)[C@](O)(C=O)[C@H]2O[C@@H]2O[C@@H](CO)[C@H](O)[C@@H](O)[C@@H]2NC)[C@@H](N/C(N)=N\[H])[C@@H]1O [streptomycin]
- Effect of preincubation with RBCs on radial diffusion activity [1]: not affected significantly

Molecule: CN[C@H](CC(C)C)C(=O)N[C@H]1C(=O)N[C@@H](CC(N)=O)C(=O)N[C@H]2C(=O)N[C@H]3C(=O)N[C@H](C(=O)N[C@H](C(=O)O)c4cc(O)cc(O)c4-c4cc3ccc4O)[C@H](O)c3ccc(c(Cl)c3)Oc3cc2cc(c3O[C@@H]2O[C@H](CO)[C@@H](O)[C@H](O)[C@H]2O[C@H]2C[C@](C)(N)[C@H](O)[C@H](C)O2)Oc2ccc(cc2Cl)[C@H]1O [vancomycin]
- Effect of preincubation with RBCs on radial diffusion activity [2]: not affected significantly

Molecule: GIGKFLHSAKKFGK-AFVGEIMNS [magainin II]
- Activity (MIC) in broth dilution against E. coli [3]: active only against E. coli
- Activity (MIC) in broth dilution against S. aureus [4]: active only against E. coli
- Hemolysis, propensity to lyse human RBCs [5]: near zero propensity to lyse dilute human RBCs
- Selectivity (antimicrobial activity relative to host cell toxicity) [5]: highly selective

Molecule: GIGKFLKKAKK-FGKAFVKILKK-NH2 [MSI-78]
- Selectivity (antimicrobial activity relative to host cell toxicity) [5]: moderately high selectivity

Molecule: ILPWKWPWWPWRR-NH2 [indolicidin]
- Selectivity (antimicrobial activity relative to host cell toxicity) [5]: poor selectivity; also recorded: very poor selectivity

Molecule: KWKLFKKIEKVGQN-IRDGIIKAGPAVAVVGQATQIAK [cecropin A]
- Activity (MIC) in broth dilution against E. coli [3]: highly active
- Activity (MIC) in broth dilution against S. aureus [4]: not against S. aureus
- Hemolysis, propensity to lyse human RBCs [5]: near zero propensity to lyse dilute human RBCs
- Selectivity (antimicrobial activity relative to host cell toxicity) [5]: highly selective; also recorded: most selective in our set

Molecule: LLGDFFRKSKEKIGKEFKRIVQRIKDFLRNLVPRTES [LL-37]
- Activity in sterilization assay against E. coli (known) [6]: poor against E. coli
- Activity in sterilization assay against S. aureus (known) [7]: undetectable against S. aureus

Molecule: RRGWALRLVLAY-NH2 [ARVA-L]
- Host cell effect on MIC without preincubation with host cells ([3]; compared with preincubation, organism not stated): much smaller
- Selectivity (antimicrobial activity relative to host cell toxicity) [5]: fair selectivity

Molecule: RRGWALRLVLAY-NH2 [ARVA]
- Bound peptides per bacterial cell required for sterilization (no surviving CFUs) [8]: > 1x10^8 peptides per bacterial cell

Molecule: RRWVRRVRRWVRRVVR-VVRRWVRR [WLBU2]
- Activity in whole blood against Pseudomonas aeruginosa [9]: retained activity in whole blood

Molecule: melittin
- Hemolysis, propensity to lyse human RBCs [5]: highly hemolytic
- Selectivity (antimicrobial activity relative to host cell toxicity) [5]: completely non-selective; also recorded: least selective peptide by far
- Selectivity (antimicrobial activity relative to host cell toxicity) ([5]; listed as Melittin): entirely non-selective
